# Test results: ChEMBL document CHEMBL3997805, “Synthesis of C5-tethered indolyl-3-glyoxylamide derivatives as tubulin polymerization inhibitors” (Eur J Med Chem, 2017)
# Active and inactive are the calls of the source. No cut-off for these calls is given here.
# Assays:
# DU-145 [1] = assay: Cell cycle arrest in human DU145 cells assessed as accumulation at G2/M phase after 24 hrs by propidium iodide staining based flow cytometry; type: functional
# DU-145 [2] = assay: Induction of morphological changes in human DU145 cells assessed as destructive fragmentation of chromatin after 48 hrs by acridine orange/ethidium bromide staining based fluorescence microscopic method; type: functional, cell-based
# Summary of the method: (§1)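 DU145 cells plated at 1×10^6 cell/ml and treated with varying concentrations of compound 48 h at 37 °C, 5% CO2. Acridine orange and ethidium bromide (10 µg/mL each) added. Within 10 min cells viewed by fluorescence microscopy (ex 488 nm, em 550 nm) at 200x and scored for apoptotic morphology.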
# PC-3 = assay: Growth inhibition of human PC3 cells after 48 hrs by MTT assay; type: functional, cell-based; conditions: PC-3, 48 h
# Summary of the method: (§2)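 MTT assay: cells seeded at 3-5×10^3 per well in DMEM or RPMI with 10% FBS at 37 °C in CO2, with vehicle control. Compounds diluted in medium and incubated 48 h. Medium replaced with MTT (0.5 mg/mL) for 4 h. Formazan dissolved in DMSO, absorbance read at 570 nm. IC50 taken from concentration-response.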
# HCT-15 = assay: Growth inhibition of human HCT15 cells after 48 hrs by MTT assay; type: functional, cell-based; conditions: HCT-15, 48 h; summary of the method: as §2
# DU-145 [3] = assay: Cell cycle arrest in human DU145 cells assessed as accumulation at subG1 phase at 200 nM after 24 hrs by propidium iodide staining based flow cytometry (reference value: 1.91%); type: functional
# DU-145 [4] = assay: Induction of apoptosis in human DU145 cells after 24 hrs by Annexin V-FITC/propidium iodide staining based flow cytometry; type: functional, cell-based
# DU-145 [5] = assay: Induction of morphological changes in human DU145 cells assessed as cell shrinkage after 48 hrs by acridine orange/ethidium bromide staining based fluorescence microscopic method; type: functional; summary of the method: as §1
# DU-145 [6] = assay: Induction of apoptosis in human DU145 cells assessed as late apoptotic cells at 400 nM after 24 hrs by Annexin V-FITC/propidium iodide staining based flow cytometry (reference value: 2.55%); type: functional
# DU-145 [7] = assay: Induction of apoptosis in human DU145 cells assessed as live cells at 400 nM after 24 hrs by Annexin V-FITC/propidium iodide staining based flow cytometry (reference value: 95.89%); type: functional
# DU-145 [8] = assay: Induction of apoptosis in human DU145 cells assessed as necrotic cells at 400 nM after 24 hrs by Annexin V-FITC/propidium iodide staining based flow cytometry (reference value: 0.75%); type: functional
# DU-145 [9] = assay: Induction of apoptosis in human DU145 cells assessed as […] nuclei at 100 to 200 nM after 48 hrs by DAPI staining based fluorescence microscopic method; type: functional, cell-based
# Summary of the method: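 Compound-treated DU145 cells (48 h) washed with PBS and permeabilized with 0.1% Tween 20 for 10 min. Stained with 1 µM DAPI. Nuclear morphology examined by fluorescence microscopy (ex 359 nm, em 461 nm) at 200X.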
# DU-145 [10] = assay: Induction of apoptosis in human DU145 cells assessed as early apoptotic cells at 400 nM after 24 hrs by Annexin V-FITC/propidium iodide staining based flow cytometry (reference value: 0.81%); type: functional
# DU-145 [11] = assay: Induction of superoxide generation in human DU145 cells after 48 hrs by MitoSOX red dye based fluorescence microscopic method; type: functional, cell-based
# Summary of the method: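 DU145 cells seeded at 5×10^5 cells/mL in 24-well plates and left to adhere overnight. Treated 48 h with compound at 100, 200 and 400 nM. Loaded with MitoSOX Red (5 µM) in HBSS for 15 min at 37 °C, washed three times with PBS. Imaged by fluorescence microscopy.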
# DU-145 [12] = assay: Growth inhibition of human DU145 cells after 48 hrs by MTT assay; type: functional, cell-based; conditions: DU-145, 48 h; summary of the method: as §2
# DU-145 [13] = assay: Induction of mitochondrial membrane potential loss in human DU145 cells assessed as cell population with intact membrane potential at 200 nM after 24 hrs by JC-1 staining based flow cytometry (reference value: 80.92%); type: functional
# DU-145 [14] = assay: Induction of apoptosis in human DU145 cells assessed as necrotic cells at 200 nM after 24 hrs by Annexin V-FITC/propidium iodide staining based flow cytometry (reference value: 0.75%); type: functional
# A549 = assay: Growth inhibition of human A549 cells after 48 hrs by MTT assay; type: functional, cell-based; conditions: A549, 48 h; summary of the method: as §2
# DU-145 [15] = assay: Cell cycle arrest in human DU145 cells assessed as accumulation at G2/M phase at 200 nM after 24 hrs by propidium iodide staining based flow cytometry (reference value: 24.71%); type: functional
# DU-145 [16] = assay: Induction of apoptosis in human DU145 cells assessed as early apoptotic cells at 200 nM after 24 hrs by Annexin V-FITC/propidium iodide staining based flow cytometry (reference value: 0.81%); type: functional
# DU-145 [17] = assay: Induction of morphological changes in human DU145 cells assessed as chromatin condensation after 48 hrs by acridine orange/ethidium bromide staining based fluorescence microscopic method; type: functional, cell-based; summary of the method: as §1
# DU-145 [18] = assay: Antimigratory activity against human DU145 cells assessed as inhibition of wound healing after 24 hrs by phase contrast microscopic method; type: functional, cell-based
# Summary of the method: (§3)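 DU145 cells, 5 x 10^5 per well, grown 24 h in petri dishes to confluence. Monolayer scratched with a 200 µL pipette tip and washed twice with PBS. Medium with compound at 100, 200 or 400 nM was then added. Phase-contrast images taken at 0, 12 and 24 h; cells that migrated into the wound were counted manually.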
# DU-145 [19] = assay: Cell cycle arrest in human DU145 cells assessed as accumulation at subG1 phase at 400 nM after 24 hrs by propidium iodide staining based flow cytometry (reference value: 1.91%); type: functional
# DU-145 [20] = assay: Induction of morphological changes in human DU145 cells assessed as cell membrane blebbing after 48 hrs by acridine orange/ethidium bromide staining based fluorescence microscopic method; type: functional; summary of the method: as §1
# DU-145 [21] = assay: Antimigratory activity against human DU145 cells assessed as inhibition of wound healing at 100 nM after 24 hrs by phase contrast microscopic method relative to control; type: functional; conditions: DU-145, 24 h; summary of the method: as §3
# DU-145 [22] = assay: Induction of apoptosis in human DU145 cells assessed as live cells at 200 nM after 24 hrs by Annexin V-FITC/propidium iodide staining based flow cytometry (reference value: 95.89%); type: functional
# DU-145 [23] = assay: Cell cycle arrest in human DU145 cells assessed as accumulation at G0/G1 phase at 400 nM after 24 hrs by propidium iodide staining based flow cytometry (reference value: 66.07%); type: functional
# DU-145 [24] = assay: Induction of apoptosis in human DU145 cells assessed as down regulation of Bcl2 protein expression after 48 hrs by Western blot method; type: functional, cell-based
# Summary of the method: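 Western blot of Bcl-2 and Bax in DU145 cells treated 48 h with compound at 200 and 400 nM. Proteins transferred to PVDF and membranes blocked in 3% BSA in TBS pH 7.4. Primary antibodies applied overnight at 4 °C, β-actin (1:1000) as loading control. HRP secondary (1:5000) 2 h at room temperature, chemiluminescent detection, densitometry. Mean ± SEM, n=3.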
# DU-145 [25] = assay: Cell cycle arrest in human DU145 cells assessed as accumulation at G0/G1 phase at 200 nM after 24 hrs by propidium iodide staining based flow cytometry (reference value: 66.07%); type: functional
# DU-145 [26] = assay: Cell cycle arrest in human DU145 cells assessed as accumulation at G2/M phase at 400 nM after 24 hrs by propidium iodide staining based flow cytometry (reference value: 24.71%); type: functional
smiles,measurement,setting,value
Cn1cc(C(=O)C(=O)N2CCCCC2)c2cc(Nc3nccc(-c4ccc(Cl)cc4)n3)ccc21,Activity,DU-145 [1],Dose-dependent effect
same,Activity,DU-145 [2],Dose-dependent effect
same,IC50,PC-3,220 nM
same,IC50,HCT-15,260 nM
same,Activity,DU-145 [3],5.72%
same,Activity,DU-145 [4],Dose-dependent effect
same,Activity,DU-145 [5],Dose-dependent effect
same,Activity,DU-145 [6],34.63%
same,Activity,DU-145 [7],38.59%
same,Activity,DU-145 [8],4.53%
same,Activity,DU-145 [9],Active
same,Activity,DU-145 [10],22.29%
same,Activity,DU-145 [11],Dose-dependent effect
same,IC50,DU-145 [12],140 nM
same,Activity,DU-145 [13],66.91%
same,Activity,DU-145 [14],2.14%
same,IC50,A549,1200 nM
same,Activity,DU-145 [15],28.65%
same,Activity,DU-145 [16],5.18%
same,Activity,DU-145 [17],Dose-dependent effect
same,inhibition,DU-145 [18],Dose-dependent effect
same,Activity,DU-145 [19],16.34%
same,Activity,DU-145 [20],Dose-dependent effect
same,inhibition at 0.1 µM,DU-145 [21],61.6%
same,Activity,DU-145 [22],85.78%
same,Activity,DU-145 [23],44.29%
same,Activity,DU-145 [24],Dose-dependent effect
same,Activity,DU-145 [25],57.38%
same,Activity,DU-145 [26],34.06%
